This passage reports Ki results from ChEMBL document CHEMBL1154740, “Efficient microwave combinatorial synthesis of novel indolic arylpiperazine derivatives as serotoninergic ligands” (Eur J Med Chem, 2010).

Assay [1] deals with T1, 5-hydroxytryptamine receptor 2C (Rattus norvegicus, UniProt P08909).
T1 sequence (P08909 whole entry): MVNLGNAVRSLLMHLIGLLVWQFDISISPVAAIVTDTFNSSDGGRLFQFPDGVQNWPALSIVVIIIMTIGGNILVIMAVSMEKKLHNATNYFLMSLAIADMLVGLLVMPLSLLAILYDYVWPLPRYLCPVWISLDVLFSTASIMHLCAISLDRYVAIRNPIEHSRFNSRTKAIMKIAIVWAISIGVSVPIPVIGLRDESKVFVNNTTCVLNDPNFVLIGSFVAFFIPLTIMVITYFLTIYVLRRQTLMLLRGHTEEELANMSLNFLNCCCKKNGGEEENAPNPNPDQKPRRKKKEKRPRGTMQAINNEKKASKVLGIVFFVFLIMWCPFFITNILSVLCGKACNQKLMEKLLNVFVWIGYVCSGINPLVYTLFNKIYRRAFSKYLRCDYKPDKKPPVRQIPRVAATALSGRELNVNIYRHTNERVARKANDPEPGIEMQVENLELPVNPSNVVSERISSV
Nature of the assay: Displacement of [3H]mesulergine from 5HT2C in Sprague-Dawley rat brain cortex by liquid scintillation counting. In outline: (§1)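 Frontal cortex of male Sprague–Dawley rats (180–220 g), in 50 mM Tris-HCl, 0.5 mM EDTA, 10 mM MgCl2, pH 7.4, plus 0.1% ascorbate and pargyline. Triplicate 2.0 mL assays: 5-HT2A with 5 mg tissue and 0.4 nM [3H]ketanserin; 5-HT2C with 10 mg tissue and 1 nM [3H]mesulergine. 15 min at 37 °C, PEI-soaked filters. IC50 from six concentrations converted to Ki (Cheng–Prusoff).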

In assay [2] the target is T2, 5-hydroxytryptamine receptor 1A (Rattus norvegicus, UniProt P19327).
T2 sequence (P19327 whole entry): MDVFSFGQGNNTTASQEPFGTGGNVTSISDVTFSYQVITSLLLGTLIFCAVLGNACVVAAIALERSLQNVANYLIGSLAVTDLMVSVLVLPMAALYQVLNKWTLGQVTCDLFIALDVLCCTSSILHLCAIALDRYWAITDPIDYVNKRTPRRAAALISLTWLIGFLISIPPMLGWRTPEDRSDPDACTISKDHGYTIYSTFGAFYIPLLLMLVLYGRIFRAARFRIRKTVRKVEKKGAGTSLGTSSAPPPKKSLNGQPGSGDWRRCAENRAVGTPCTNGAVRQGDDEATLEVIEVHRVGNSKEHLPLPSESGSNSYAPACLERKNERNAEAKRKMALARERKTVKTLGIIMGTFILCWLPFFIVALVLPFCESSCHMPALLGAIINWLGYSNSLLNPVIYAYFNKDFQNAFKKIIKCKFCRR
Nature of the assay: Displacement of [3H]8OH-DPAT from 5HT1A in Sprague-Dawley rat brain cortex by liquid scintillation counting. In outline:
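Male Sprague–Dawley rat (180–220 g) cerebral cortex membranes, washed and preincubated 10 min at 37 °C, in Tris–HCl pH 7.7 with pargyline, 4 mM CaCl2, 0.1% ascorbate. [3H]-8-OH-DPAT at 0.1 nM final, 30 min at 37 °C, GF/B filtration. Nonspecific binding defined with 5-HT. Six concentrations in triplicate; IC50 converted to Ki by Cheng–Prusoff using Scatchard KD.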

For assay [3], the target named is 5-hydroxytryptamine receptor 2A (Rattus norvegicus, UniProt P14842). Nature of the assay: Displacement of [3H]ketanserin from 5HT2A in Sprague-Dawley rat brain cortex by liquid scintillation counting. In outline: as §1
Sequence of 5-hydroxytryptamine receptor 2A (P14842 whole entry): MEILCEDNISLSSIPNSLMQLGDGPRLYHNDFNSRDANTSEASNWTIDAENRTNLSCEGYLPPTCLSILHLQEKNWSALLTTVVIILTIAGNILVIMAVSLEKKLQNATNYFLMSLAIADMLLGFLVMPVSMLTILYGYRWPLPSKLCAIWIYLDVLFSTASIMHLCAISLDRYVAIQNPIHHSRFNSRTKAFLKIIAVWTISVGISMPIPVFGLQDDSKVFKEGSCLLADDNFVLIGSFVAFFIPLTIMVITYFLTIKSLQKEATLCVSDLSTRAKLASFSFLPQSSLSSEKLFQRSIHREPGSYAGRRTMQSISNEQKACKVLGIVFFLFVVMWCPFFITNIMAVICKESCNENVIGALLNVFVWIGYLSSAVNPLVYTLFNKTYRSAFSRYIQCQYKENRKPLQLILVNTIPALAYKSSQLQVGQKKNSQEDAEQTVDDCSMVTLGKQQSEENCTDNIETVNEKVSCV

For `CCOC(=O)c1cc2cc(OCCCN3CCN(c4cccc(C(F)(F)F)c4)CC3)ccc2[nH]1`, the figures for the Ki result in assay [1], in assay [2] (read-out: Ki) and in assay [3] (read-out: Ki) were “Not Active”, 35.8 nM and 3610 nM, respectively.
As to `CCOC(=O)c1cc2cc(OCCCN3CCN(C(=O)c4ccco4)CC3)ccc2[nH]1`, the Ki in assay [1] (read-out: Ki) is 309 nM; in assay [2] it was “Not Active”; in assay [3] (read-out: Ki), 452 nM.
Take `CCOC(=O)c1cc2cc(OCCCN3CCN(c4ccccc4C#N)CC3)ccc2[nH]1`: the inhibition constant (Ki) result in assay [1] and in assay [3] was “Not Active” in each case.
Consider `CCOC(=O)c1cc2cc(OCCCN3CCN(c4ccc(Cl)cc4)CC3)ccc2[nH]1`, for which the Ki turned out to be 45.1 nM in assay [1] (read-out: Ki) and 14 nM in assay [2] (read-out: Ki).
`CCOC(=O)c1cc2cc(OCCCN3CCN(c4ccc(Cl)c(Cl)c4)CC3)ccc2[nH]1`: the Ki is 10000 nM in assay [1] (read-out: Ki), 10000 nM in assay [2] (read-out: Ki) and “Not Active” in assay [3].
In the case of `CCOC(=O)c1cc2cc(OCCCN3CCN(c4ccc([N+](=O)[O-])cc4)CC3)ccc2[nH]1`, the results for the Ki in assay [1] (read-out: Ki), in assay [2] and in assay [3] (read-out: Ki) were 247 nM, “Not Active” and 10000 nM, respectively.
Regarding `CCOC(=O)c1cc2cc(OCCCN3CCN(c4ccccc4Cl)CC3)ccc2[nH]1`, the values for the Ki in assay [1] (read-out: Ki), in assay [2] (read-out: Ki) and in assay [3] (read-out: Ki) were 39.7 nM, 10000 nM and 537 nM, respectively.
Turning to `CCOC(=O)c1cc2cc(OCCCN3CCN(c4ccccn4)CC3)ccc2[nH]1`, the values for the Ki in assay [1] (read-out: Ki), in assay [2] and in assay [3] (read-out: Ki) were 104 nM, “Not Active” and 344 nM, respectively.
With `CCOC(=O)c1cc2cc(OCCCN3CCN(c4ccccc4C)CC3)ccc2[nH]1`, the inhibition constant Ki result in assay [1] and in assay [3] was “Not Active” throughout.
